The source made the active and inactive calls. The calls are words filed in the database; no cut-off is given here.

One may read the Papp B→A as the apparent permeability from the basolateral to the apical side of a cell layer. As usually defined, the bioavailability is the share of a dose that reaches the circulation, judged against a reference dose that is usually intravenous. A word on the Ki: it is the equilibrium dissociation constant of an inhibitor or competing ligand from its target. Read a low Ki as higher affinity. As usually defined, the half-life is how long it takes for the measured level to halve. Higher therefore signals slow decline. In general, IC50 refers to the point on the concentration scale where inhibition reaches its midpoint. Read a low IC50 as higher potency.

Series [1] is described as follows: Apparent permeability from basolateral to apical side of the human Caco2 cells. The class given is ADME, cell-based. The settings on record: Caco-2. On the technique in general: Caco-2 monolayers are a common model of the intestinal barrier.
Series [2] in a line: Drug uptake in brain of cPP-induced feeding rat model at 30 mg/kg, po after 1 hr. The class given is ADME, organism-based. Further details: dose 30 mg/kg, route oral. The settings on record: read-out: Drug uptake. Put shortly: (§1)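 Satellite rats (n = 2/dose) sampled each week alongside the cPP feeding test; Lu-series dosed po at 3, 10 or 30 mg/kg as suspension in 20% HP-β-cyclodextrin; plasma (ng/mL) and brain tissue (ng/g) levels taken at 1, 2, 4, 6 and 24 h post-dose; mean ± SD reported.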

Series [3] can be described thus: Oral bioavailability in Sprague-Dawley rat at 2 mg/kg by HPLC analysis. To be noted: in vivo. The class given is ADME, organism-based. An outline of the steps: (§2)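 Male Sprague-Dawley rats (200–250 g, n = 2) with jugular and carotid cannulae, dosed 1 mg/kg iv and 2 mg/kg po in crossover after 24 h washout. Vehicle was 20% beta cyclodextrin, pH adjusted with methanesulfonic acid to give a solution. Automated serial blood sampling took 12 time points over 24 h. Plasma was quantified by HPLC-MS/MS, with noncompartmental analysis.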

Series [4] deals with T1, Neuropeptide Y receptor type 5 (Rattus norvegicus, UniProt Q63634).
T1 sequence (Q63634 whole entry): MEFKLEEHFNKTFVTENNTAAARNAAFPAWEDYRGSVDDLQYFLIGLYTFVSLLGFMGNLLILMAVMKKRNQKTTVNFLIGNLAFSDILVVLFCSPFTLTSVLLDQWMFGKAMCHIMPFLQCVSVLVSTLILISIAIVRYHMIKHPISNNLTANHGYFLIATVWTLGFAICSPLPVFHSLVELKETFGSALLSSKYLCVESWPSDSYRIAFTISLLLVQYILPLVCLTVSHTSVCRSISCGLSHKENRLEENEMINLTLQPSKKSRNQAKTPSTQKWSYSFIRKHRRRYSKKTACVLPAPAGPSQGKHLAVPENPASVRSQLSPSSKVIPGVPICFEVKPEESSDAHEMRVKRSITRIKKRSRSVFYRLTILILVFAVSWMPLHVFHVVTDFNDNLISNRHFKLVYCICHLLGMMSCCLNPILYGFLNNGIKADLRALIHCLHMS
The series can be described thus: Antagonist activity at rat NPY5 receptor. The class given is functional.

Series [5] can be described thus: Drug uptake in rat brain at 10 mg/kg, po after 4 hrs. The class given is ADME, organism-based. Further details: dose 10 mg/kg, route oral. To be noted: read-out: Drug uptake. An outline of the steps: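 Rat single oral dose of 10 mg/kg, two animals; plasma and brain homogenate levels measured at 4 h and averaged; quantification limit 2 ng/mL plasma, 2 ng/g brain.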

In series [6] the target is 5-hydroxytryptamine receptor 2B (Homo sapiens, UniProt P41595). Description: Binding affinity to human 5HT2B receptor.
Chain of 5-hydroxytryptamine receptor 2B (P41595 whole entry): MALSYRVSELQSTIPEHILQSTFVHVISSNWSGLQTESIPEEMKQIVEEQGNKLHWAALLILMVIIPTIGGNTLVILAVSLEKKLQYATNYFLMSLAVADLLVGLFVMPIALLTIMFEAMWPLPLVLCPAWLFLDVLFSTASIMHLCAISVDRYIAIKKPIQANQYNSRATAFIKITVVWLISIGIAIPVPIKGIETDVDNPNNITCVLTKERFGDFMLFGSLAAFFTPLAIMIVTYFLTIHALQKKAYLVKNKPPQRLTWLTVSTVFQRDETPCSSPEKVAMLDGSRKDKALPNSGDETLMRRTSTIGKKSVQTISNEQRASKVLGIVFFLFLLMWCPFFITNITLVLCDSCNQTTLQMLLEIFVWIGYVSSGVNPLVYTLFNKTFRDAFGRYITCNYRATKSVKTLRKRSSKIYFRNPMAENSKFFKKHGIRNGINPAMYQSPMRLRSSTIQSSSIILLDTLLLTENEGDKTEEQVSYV
Series [7] is described as follows: Drug uptake in brain of cPP-induced feeding rat model at 3 mg/kg, po after 1 hr. The class given is ADME, organism-based. More on the design: dose 3 mg/kg, route oral. To be noted: read-out: Drug uptake. Put shortly: as §1
A short description of series [8]: Plasma concentration in cPP-induced feeding rat model at 30 mg/kg, po after 4 hrs. The class given is ADME, organism-based. More on the design: dose 30 mg/kg, route oral. Put shortly:
(§3)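 Satellite rats (n = 2/dose per week), cannulated in the lateral cerebral ventricle for the feeding study, dosed orally at 3, 10 or 30 mg/kg as a suspension in 20% HP-β-cyclodextrin. Plasma was sampled 1, 2, 4, 6 or 24 h after dosing, alongside i.c.v. cPP (0.6 nmol) feeding tests. Values are given as mean with SD.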

The species named for a further series is Rattus norvegicus. The series can be described thus: Inhibition of food intake in rat after 24 hrs starvation. The series is classed as functional, organism-based.
The nature of series [9]: Volume of distribution at steady state in Sprague-Dawley rat at 1 mg/kg, iv and 2 mg/kg, po by HPLC analysis. The series is classed as ADME, organism-based. The settings on record: in vivo, read-out: Vdss. An outline of the steps:
as §2

A short description of series [10]: Drug uptake in brain of cPP-induced feeding rat model at 30 mg/kg, po after 6 hrs. The class given is ADME, organism-based. More on the design: dose 30 mg/kg, route oral. The settings on record: read-out: Drug uptake. An outline of the steps:
as §1

A short description of series [11]: Drug uptake in brain of cPP-induced feeding rat model at 10 mg/kg, po after 4 hrs. Further details: dose 10 mg/kg, route oral. The settings on record: read-out: Drug uptake. The series is classed as ADME, organism-based. Put shortly:
as §1

Series [12] in a line: Plasma concentration in cPP-induced feeding rat model at 30 mg/kg, po after 1 hr. The series is classed as ADME, organism-based. Further details: dose 30 mg/kg, route oral. An outline of the steps: as §3
In the next series the test system is Liver microsomes. The series can be described thus: Intrinsic clearance in human liver microsome. The series is classed as ADME. On the technique in general: Liver microsomes are a subcellular fraction often used to study metabolism.
Series [13] can be described thus: Half life in Sprague-Dawley rat at 1 mg/kg, iv and 2 mg/kg, po by HPLC analysis. The class given is ADME, organism-based. To be noted: in vivo. Put shortly:
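Cannulated (jugular and carotid) male Sprague-Dawley rats, 200–250 g, n = 2; 1 mg/kg iv and 2 mg/kg po crossover after 24 h washout; dosed in 20% β-cyclodextrin pH-adjusted with methanesulfonic acid; 12 serial blood samples over 24 h; plasma by LC-MS/MS; noncompartmental analysis.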

The next series concerns the target T2, Cytochrome P450 1A2 (Homo sapiens, UniProt P05177).
T2 sequence (P05177 whole entry): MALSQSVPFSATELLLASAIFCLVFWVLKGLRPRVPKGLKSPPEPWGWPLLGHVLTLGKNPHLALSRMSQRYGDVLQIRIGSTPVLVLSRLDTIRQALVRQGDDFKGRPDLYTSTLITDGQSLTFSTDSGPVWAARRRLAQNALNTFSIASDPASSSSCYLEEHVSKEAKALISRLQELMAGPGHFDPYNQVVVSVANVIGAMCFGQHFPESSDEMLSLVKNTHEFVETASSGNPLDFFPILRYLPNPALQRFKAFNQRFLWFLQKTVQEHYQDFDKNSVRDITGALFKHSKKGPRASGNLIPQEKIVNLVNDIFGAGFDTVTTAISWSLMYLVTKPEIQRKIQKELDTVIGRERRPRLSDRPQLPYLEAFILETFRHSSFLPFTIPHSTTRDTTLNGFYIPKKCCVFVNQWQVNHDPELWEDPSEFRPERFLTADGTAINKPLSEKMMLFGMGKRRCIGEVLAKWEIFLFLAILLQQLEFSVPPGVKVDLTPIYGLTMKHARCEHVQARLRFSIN
The series can be described thus: Inhibition of CYP1A2. The series is classed as ADME.

In series [14] the target is T3, Neuropeptide Y receptor type 5 (Homo sapiens, UniProt Q15761).
T3 sequence (Q15761 whole entry): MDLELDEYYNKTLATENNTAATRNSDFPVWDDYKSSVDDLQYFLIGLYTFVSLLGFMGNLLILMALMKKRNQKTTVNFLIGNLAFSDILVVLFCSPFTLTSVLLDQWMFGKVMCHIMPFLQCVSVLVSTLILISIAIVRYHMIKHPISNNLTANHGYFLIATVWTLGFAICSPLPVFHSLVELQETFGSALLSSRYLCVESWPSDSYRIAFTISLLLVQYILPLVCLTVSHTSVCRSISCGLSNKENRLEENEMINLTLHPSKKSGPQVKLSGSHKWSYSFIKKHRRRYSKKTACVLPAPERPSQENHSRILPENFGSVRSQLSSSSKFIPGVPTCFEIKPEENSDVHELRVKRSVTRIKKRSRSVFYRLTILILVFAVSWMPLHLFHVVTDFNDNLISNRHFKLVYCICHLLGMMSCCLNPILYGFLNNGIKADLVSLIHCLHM
Description: Binding affinity to human NPY5 receptor.

Series [15] in a line: Drug uptake in brain of cPP-induced feeding rat model at 3 mg/kg, po after 4 hrs. The series is classed as ADME, organism-based. The settings on record: read-out: Drug uptake. Further details: dose 3 mg/kg, route oral. Put shortly:
as §1

Series [16] in a line: Drug uptake in brain of cPP-induced feeding rat model at 3 mg/kg, po after 6 hrs. The class given is ADME, organism-based. More on the design: dose 3 mg/kg, route oral. The settings on record: read-out: Drug uptake. An outline of the steps: as §1
The nature of series [17]: Oral bioavailability in mouse at 2 mg/kg by HPLC analysis. The series is classed as ADME, organism-based. The settings on record: in vivo.
A short description of series [18]: Plasma concentration in cPP-induced feeding rat model at 3 mg/kg, po after 6 hrs. More on the design: dose 3 mg/kg, route oral. The class given is ADME, organism-based. Put shortly:
as §3

The nature of series [19]: Drug uptake in brain of cPP-induced feeding rat model at 30 mg/kg, po after 4 hrs. The class given is ADME, organism-based. More on the design: dose 30 mg/kg, route oral. The settings on record: read-out: Drug uptake. Put shortly:
as §1

Take `CS(=O)(=O)NC[C@H]1CC[C@H](Nc2nc3c(s2)CCSc2ccccc2-3)CC1`: the basolateral-to-apical permeability (Papp B→A) in series [1] came to 40.4 ×10⁻⁶ cm/s. For the same compound, the results for the concentration at 1 h in series [2], in series [7] and in series [12] were 288 ng/g, 54 ng/g and 267 ng/mL, respectively. In addition, the results for the bioavailability in series [3] and in [17] were 92% and 42%, respectively. The inhibitory constant (Ki) in [4] came out at 1.4 nM; in series [6], 245 nM; in series [14] it was 1.5 nM. The concentration at 4 h was determined as 460 ng/g in series [5]; 519 ng/mL in series [8]; 172 ng/g in [11]; 52 ng/g in [15]; 643 ng/g in series [19]. Also, the inhibition entry in the series listed under Rattus norvegicus was “inactive”. For the same compound, the Vd in [9] was found to be 3.3 L/kg. Besides, the concentration at 6 h in series [10] turned out to be 401 ng/g; in series [16], 30 ng/g; in series [18], 30 ng/mL. This compound also showed a CL in the series on Liver microsomes of 2.5 L/min. This compound also had a half-life in [13] of 6.3 h. Moreover, the 50% inhibitory concentration (IC50) against Cytochrome P450 1A2 is more than 10000 nM.

Source of the values: ChEMBL document CHEMBL1833793 (Bioorg Med Chem Lett, 2011).
